# ChEMBL document CHEMBL3526053, “Species-dependent uptake of glycylsarcosine but not oseltamivir in Pichia pastoris expressing the rat, mouse, and human intestinal peptide transporter PEPT1” (Drug Metab Dispos, 2012)
# Legend:
# Type in all cases: ADME
# [1] = molecular target: T1, Solute carrier family 15 member 1 (Rattus norvegicus, UniProt P51574); experiment: Drug uptake in Pichia pastoris GS115 expressing rat recombinant PEPT1 at 5 uM after 30s by dual-channel liquid scintillation counting analysis in presence of cefadroxil relative to control; conditions: in vivo, 0.5 min
# T1 sequence (P51574 whole entry): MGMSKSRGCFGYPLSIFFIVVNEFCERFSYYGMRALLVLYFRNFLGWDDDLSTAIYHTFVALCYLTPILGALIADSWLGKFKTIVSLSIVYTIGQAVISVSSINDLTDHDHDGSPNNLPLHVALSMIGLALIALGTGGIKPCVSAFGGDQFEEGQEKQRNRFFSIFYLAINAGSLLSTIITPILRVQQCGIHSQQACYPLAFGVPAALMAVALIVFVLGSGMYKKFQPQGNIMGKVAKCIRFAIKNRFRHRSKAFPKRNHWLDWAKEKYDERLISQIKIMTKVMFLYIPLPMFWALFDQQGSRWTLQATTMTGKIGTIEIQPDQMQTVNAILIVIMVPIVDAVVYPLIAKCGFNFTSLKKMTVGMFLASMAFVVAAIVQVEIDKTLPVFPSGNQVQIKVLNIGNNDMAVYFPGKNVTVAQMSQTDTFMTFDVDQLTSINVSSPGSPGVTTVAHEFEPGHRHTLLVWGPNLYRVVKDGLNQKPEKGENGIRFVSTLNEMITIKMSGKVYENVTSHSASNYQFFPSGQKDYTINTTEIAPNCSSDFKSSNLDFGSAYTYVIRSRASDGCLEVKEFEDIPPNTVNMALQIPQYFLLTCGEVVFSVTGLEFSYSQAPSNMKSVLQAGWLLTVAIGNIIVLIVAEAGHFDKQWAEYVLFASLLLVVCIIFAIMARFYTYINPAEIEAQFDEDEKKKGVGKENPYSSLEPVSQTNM
# Procedure, shortened: (§1)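 [3H]GlySar 5.0 µM final, 30-s uptake at 24°C in 100 mM potassium phosphate pH 6.5, with or without a potential inhibitor at 10 mM. Cells are methanol-induced transformants. Values are vector-subtracted and expressed as percent of buffer control. Mean ± SE (n=3). ANOVA with Dunnett's test.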
# [2] = molecular target: T2, Solute carrier family 15 member 1 (Mus musculus, UniProt Q9JIP7); experiment: Drug uptake in Pichia pastoris GS115 expressing mouse recombinant PEPT1 at 5 uM after 30s by dual-channel liquid scintillation counting analysis in presence of GlyPro relative to control; conditions: 0.5 min; procedure, shortened: as §1
# T2 sequence (Q9JIP7 whole entry): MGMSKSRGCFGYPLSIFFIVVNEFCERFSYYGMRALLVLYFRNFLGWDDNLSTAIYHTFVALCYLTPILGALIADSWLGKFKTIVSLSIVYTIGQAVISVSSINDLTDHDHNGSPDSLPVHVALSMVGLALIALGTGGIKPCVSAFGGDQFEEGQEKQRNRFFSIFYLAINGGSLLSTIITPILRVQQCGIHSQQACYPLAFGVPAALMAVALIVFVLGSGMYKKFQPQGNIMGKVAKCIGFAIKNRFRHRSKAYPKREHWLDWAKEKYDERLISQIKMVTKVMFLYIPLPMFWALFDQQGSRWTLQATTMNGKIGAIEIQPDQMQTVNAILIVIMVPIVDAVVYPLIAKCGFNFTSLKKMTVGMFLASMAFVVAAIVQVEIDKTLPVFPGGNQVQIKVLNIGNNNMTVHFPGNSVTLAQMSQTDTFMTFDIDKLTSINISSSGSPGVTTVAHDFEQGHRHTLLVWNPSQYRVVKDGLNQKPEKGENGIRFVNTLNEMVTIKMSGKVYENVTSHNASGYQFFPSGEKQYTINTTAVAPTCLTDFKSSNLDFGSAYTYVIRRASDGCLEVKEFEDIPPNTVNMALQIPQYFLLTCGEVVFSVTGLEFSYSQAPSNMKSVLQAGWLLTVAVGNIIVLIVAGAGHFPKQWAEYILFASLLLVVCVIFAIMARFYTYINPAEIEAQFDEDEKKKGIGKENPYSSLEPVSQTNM
# [3] = molecular target: T3, Solute carrier family 15 member 1 (Homo sapiens, UniProt P46059); experiment: Drug uptake in Pichia pastoris GS115 expressing human recombinant PEPT1 at 5 uM after 30s by dual-channel liquid scintillation counting analysis relative to control; conditions: 0.5 min; procedure, shortened: as §1
# T3 sequence (P46059 whole entry): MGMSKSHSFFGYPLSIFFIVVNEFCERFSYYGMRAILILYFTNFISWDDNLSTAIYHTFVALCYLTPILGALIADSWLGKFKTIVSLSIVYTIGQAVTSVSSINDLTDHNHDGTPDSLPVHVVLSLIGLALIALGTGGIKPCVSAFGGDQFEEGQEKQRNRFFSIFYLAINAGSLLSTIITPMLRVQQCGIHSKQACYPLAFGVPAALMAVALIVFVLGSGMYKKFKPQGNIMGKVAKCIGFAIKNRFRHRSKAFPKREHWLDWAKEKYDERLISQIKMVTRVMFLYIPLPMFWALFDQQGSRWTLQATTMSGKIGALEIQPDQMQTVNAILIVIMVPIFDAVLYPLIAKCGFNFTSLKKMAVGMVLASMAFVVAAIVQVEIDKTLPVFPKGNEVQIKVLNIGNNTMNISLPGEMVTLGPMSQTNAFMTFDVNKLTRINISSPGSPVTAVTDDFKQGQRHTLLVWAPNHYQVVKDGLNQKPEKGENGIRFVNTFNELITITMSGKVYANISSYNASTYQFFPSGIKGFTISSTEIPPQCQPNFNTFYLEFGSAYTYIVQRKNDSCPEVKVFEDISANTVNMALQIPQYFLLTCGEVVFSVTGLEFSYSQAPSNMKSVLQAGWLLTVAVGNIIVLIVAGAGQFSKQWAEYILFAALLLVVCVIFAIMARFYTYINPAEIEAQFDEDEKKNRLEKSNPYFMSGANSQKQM
# [4] = molecular target: T3, Solute carrier family 15 member 1; experiment: Drug uptake in Pichia pastoris GS115 expressing human recombinant PEPT1 at 5 uM after 30s by dual-channel liquid scintillation counting analysis in presence of glycine relative to control; conditions: 0.5 min; procedure, shortened: as §1
# [5] = molecular target: T2, Solute carrier family 15 member 1; experiment: Drug uptake in Pichia pastoris GS115 expressing mouse recombinant PEPT1 at 5 uM after 30s by dual-channel liquid scintillation counting analysis in presence of L-histidine relative to control; conditions: 0.5 min; procedure, shortened: as §1
# [6] = molecular target: T2, Solute carrier family 15 member 1; experiment: Drug uptake in Pichia pastoris GS115 expressing mouse recombinant PEPT1 at 5 uM after 30s by dual-channel liquid scintillation counting analysis relative to control; conditions: in vivo, 0.5 min; procedure, shortened: as §1
smiles,measurement,setting,value
[3H]C(C(=O)O)N(C)C(=O)CN (stereo unspecified),Drug uptake,[1],23.1%
same,Drug uptake,[2],1.9%
same,Drug uptake,[3],100%
same,Drug uptake,[4],130%
same,Drug uptake,[5],103%
same,Drug uptake,[6],100%
